Rows were chosen to be rich in hits. Some 3.3% of all compounds tested hit in one or more screens of this group.
LEDGF integ inh – blocks HIV-1 LEDGF/p75-dependent DNA integration; TR-FRET IN-LEDGF/p75 DNA integration, Eu/Cy5; inhibition, % at 3.7 µM; 0.64% of 370,000 active; AID 743269;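 active = inhibition above the screen-wide mean plus 3 SD, cut at about 13% in these data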;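 note: signal is the Cy5 over europium emission ratio at 671 and 618 nm; 0% = plate median of compound wells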
UHRF1 MBD2 ctr – blocks human UHRF1 binding to methylated DNA; inhibition, % at 4.4 µM; 0.75% of 370,000 active; AID 687016; UHRF1 binding to methylated oligo, TR-FRET; Q96T88; in the data active = inhibition above about 21%;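 note: UHRF1 SRA domain binding a hemimethylated CpG hairpin DNA probe; 0% = median of test compound wells and 100% = reference inhibitor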
SIAE primary – human SIAE inhibition, primary screen; Q9HAT2; SIAE FP-Rh probe binding, fluorescence polarization; inhibition, % at 9.66 µM; 0.69% of 370,000 active;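 active = inhibition above a cutoff: mean of compounds within the control limits plus 3 SD of those, cut at about 17% in these data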;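 note: 0% = plate median of compound wells and 100% = probe without SIAE protein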
PRMT1 FP inh – PRMT1 (human) inhibition, primary screen; inhibition, % at 2.79 µM; Q99873; AID 652257; 1.3% of 370,000 active; recombinant PRMT1, activity-based probe fluorescence polarization;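 active = inhibition above about 21% made by adding two undisclosed values, limit read from the data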
Target sequence (Q99873 whole entry, looked up): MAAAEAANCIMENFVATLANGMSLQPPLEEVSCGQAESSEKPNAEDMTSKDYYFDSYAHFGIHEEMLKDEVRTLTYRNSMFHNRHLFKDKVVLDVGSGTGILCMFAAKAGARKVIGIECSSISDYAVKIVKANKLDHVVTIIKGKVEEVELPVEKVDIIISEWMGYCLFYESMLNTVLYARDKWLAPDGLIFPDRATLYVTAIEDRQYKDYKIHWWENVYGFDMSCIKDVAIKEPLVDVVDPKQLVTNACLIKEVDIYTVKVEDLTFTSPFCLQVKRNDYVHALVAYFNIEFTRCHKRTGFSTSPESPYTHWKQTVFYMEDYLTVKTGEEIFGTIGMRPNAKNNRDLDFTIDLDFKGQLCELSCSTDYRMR
TDP2 inh – blocks human TDP2 phosphodiesterase activity; 0.34% of 370,000 active; AID 720702; recombinant TDP2, T5PNP hydrolysis, p-nitrophenol absorbance 415 nm; inhibition, % at 12.8 µM;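 active = inhibition above the mean of all tested compounds plus 3 SD, set per campaign, cut at about 25% in these data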;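 note: 0% = DMSO with enzyme and 100% = buffer with substrate but no TDP2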
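Test system: Human TDP2 enzyme | Reagent: 5 mM T5PNP | Compound dosing: 12.8 µM single point, 1% DMSO | Incubation: Enzyme reaction with compound for 2 h at 37 °C | Technique: p-Nitrophenol epi absorbance | Read-out: % inhibition relative to enzyme-containing and enzyme-free wells | Benchmarks: High control without enzyme, low control DMSO plus TDP2 | Replicates: Singlicate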
MBD2 inh – MBD2-methylated oligo binding inhibition | TR-FRET, MBD2 binding to methylated oligonucleotide | inhibition, % at 4.4 µM | 0.31% of 370,000 active | Q9UBB5 | AID 686964; in the data active = inhibition above about 13%
PRMT1 inh conf – PRMT1 (human) inhibition, FP confirmation | 42% of 3,300 active | shares compounds with PRMT1 FP inh | recombinant His-PRMT1, activity-based probe fluorescence polarization | AID 687036 | inhibition, % at 2.79 µM;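 active = mean inhibition across replicates above the hit cutoff derived for the earlier primary screen, cut at about 22% in these data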
An asterisk follows results filed as active; · = no result shown.

SMILES	LEDGF integ inh	UHRF1 MBD2 ctr	SIAE primary	PRMT1 FP inh	TDP2 inh	MBD2 inh	PRMT1 inh conf
O=C(CNC(=O)c1ccco1)N/N=C/c1c[nH]c2ccccc12	-1	0	8	-4	9	-1	·
O=C(N/N=C/c1ccc(O)c(O)c1)c1cccc(S(=O)(=O)N2CCCCC2)c1	4	0	17	0	-7	-2	·
CCCCOC(=O)CCN1C(=O)/C(=C/c2ccccc2)SC1=S	-2	-1	-4	5	0	-1	·
CC(=O)Nc1ccc(Sc2ncnc3scc(-c4ccccc4)c23)cc1	3	-1	0	35*	0	1	37*
C=Cc1ccc2c(c1)N(C)C(=C)S2	7	-2	4	81*	4	-2	61*
O=C(/C=C/c1ccccc1)c1cc(Br)ccc(=O)c1O	8	3	9	34*	-3	3	28*
CC(C)(C)OC(=O)NCc1ccccc1/C=C/S(=O)(=O)NCc1ccccc1	-3	-4	-6	5	2	-6	·
COC(=O)c1cc(-c2ccc(OC)c(OC)c2)c(=O)n2c1CCC2	-1	0	-9	4	8	4	·
CSc1ccc(Oc2cccc3c2S(=O)(=O)N(C2CC2)C[C@@H](COCc2ccccc2)O3)cc1C	1	-2	-1	0	-1	0	·
O=C(O)c1ccccc1NS(=O)(=O)c1cccc(-n2sc3ccccc3c2=O)c1	-4	16	-21	94*	8	5	93*
CCCC(=O)Oc1ccc(N(C(=O)CCC)S(=O)(=O)c2cccs2)cc1	4	9	-7	6	-1	9	·
O=C(CN1C(=O)/C(=C/c2ccco2)SC1=S)NC1CCS(=O)(=O)C1 (stereo not given)	55*	52*	6	44*	16	0	24*
Cc1ccc(-c2n[nH]c(=S)n2/N=C/c2cccs2)cc1	-8	2	1	32*	-12	5	8
COc1ccc(-n2sc3ccccc3c2=O)cc1	-1	9	12	82*	5	-2	82*
CCn1c(Cl)c(C=O)s/c1=N\S(=O)(=O)c1ccccc1	2	1	-4	49*	-1	-4	27*
CCOC(=O)C1=C(C)N=c2s/c(=C/c3ccc(OCC(=O)O)cc3)c(=O)n2C1c1cc(OC)c(OC)c(OC)c1 (stereo not given)	2	-2	1	18	-9	-4	·
O=C(O)Cn1cc(C(=S)N2CCCCC2)c2ccccc21	-2	0	-1	25*	5	3	5
CCOC(=O)Nc1ccc(NCc2ccc(F)cc2)nc1N	8	3	7	64*	7	0	14
COc1ccc(CNC(=O)CCNS(=O)(=O)c2ccc3[nH]c(=O)oc3c2)cc1	4	4	0	-4	2	-3	·
C#CCNC(=O)C[C@H]1C(=O)N(Cc2ccc(OC)cc2)C2=CCCCC[C@@]21C(=O)OC	3	-1	-5	-4	8	0	·
CCCCCCNC(=O)c1c(N)[nH]c(C(=O)c2ccccc2)c1-c1ccc(O)cc1	3	0	-1	8	-8	1	·
Oc1ccc(N=Cc2cc(Br)c(N3CCOCC3)o2)cc1	0	-5	4	10	0	-1	·
O=C(O)c1cc(-c2ccc(-c3ccc(F)cc3)o2)nc2ccccc12	3	-1	4	86*	-10	1	27*
Cc1cc(=O)[nH]c(SCC(=O)Nc2ccc(Cl)cc2)n1	-3	1	0	1	3	0	·
O=C1Nc2ccccc2C1=NN1CCCCCC1	-3	-1	6	1	-2	-3	·
SMILES	LEDGF integ inh	UHRF1 MBD2 ctr	SIAE primary	PRMT1 FP inh	TDP2 inh	MBD2 inh	PRMT1 inh conf
Cc1c(C(=O)O)cccc1-c1ccc(/C=C2/NC(=O)N(c3ccccc3)C2=O)o1	-12	4	-3	11	-10	-1	·
Cc1ccc(N=c2ssnc2Cl)cc1	1	-9	2	70*	0	2	89*
Cc1ccc(NC(=O)CN2C(=O)N/C(=C/c3cc(C)n(-c4ccc(C(=O)O)cc4)c3C)C2=O)cc1	7	5	-1	7	8	-5	·
O=C1C2C3C=CC(CC3)C2C(=O)N1c1nccs1 (stereo not given)	0	21*	-5	4	-5	6	·
COc1cc(/C=C2\C(=O)NN(c3ccc(C)cc3)C2=O)cc([N+](=O)[O-])c1O	2	-2	3	30*	7	-4	9
ClC(Cl)(c1nnnn1-c1ccccc1)c1nnnn1-c1ccccc1	0	-1	-2	90*	-11	4	91*
COc1ccc(OC)c(NC(=O)c2cc3c(Cl)nc4ccccc4c3s2)c1	1	12	3	-3	7	-2	·
COc1ccc(Cc2c(C(C)(C)C)nc3ccc(Br)cn23)c(C)c1	-6	0	-6	-5	-5	0	·
CC1(c2nnnn2-c2ccc3c(c2)OCCO3)CSCC(=O)N1CCc1c[nH]c2ccccc12 (stereo not given)	0	0	4	-1	3	5	·
CSc1nc2c(C)c(C)c(C)c(C)c2[nH]1	2	0	-1	-3	-1	2	·
O=C(CC(Nc1ccc(Cl)cc1Cl)C(=O)O)c1ccccc1 (stereo not given)	4	1	1	39*	-3	3	3
Cc1ccc(-c2onc3ccc(Cl)cc23)cc1	-1	-1	7	-1	10	2	·
CC1CCN(c2nc(-c3ccco3)c3c(c2C#N)CC(C)(C)OC3)CC1	7	-4	4	28*	6	0	24*
Cc1ccc(O)c(NC(=O)C2=CC(c3ccco3)=NS(=O)(=O)N2C)c1	-1	-2	4	97*	-3	-5	-1
